Data on two compounds can be found in ChEMBL document CHEMBL1157912, “Impact of nature and length of linker incorporated in agonists on toll-like receptor 9-mediated immune responses” (J Med Chem, 2010).

SMILES strings stand for the structures.

In assay [1] the target is T1, Toll-like receptor 9 (Mus musculus) (UniProt Q9EQU3).
T1 sequence (whole entry): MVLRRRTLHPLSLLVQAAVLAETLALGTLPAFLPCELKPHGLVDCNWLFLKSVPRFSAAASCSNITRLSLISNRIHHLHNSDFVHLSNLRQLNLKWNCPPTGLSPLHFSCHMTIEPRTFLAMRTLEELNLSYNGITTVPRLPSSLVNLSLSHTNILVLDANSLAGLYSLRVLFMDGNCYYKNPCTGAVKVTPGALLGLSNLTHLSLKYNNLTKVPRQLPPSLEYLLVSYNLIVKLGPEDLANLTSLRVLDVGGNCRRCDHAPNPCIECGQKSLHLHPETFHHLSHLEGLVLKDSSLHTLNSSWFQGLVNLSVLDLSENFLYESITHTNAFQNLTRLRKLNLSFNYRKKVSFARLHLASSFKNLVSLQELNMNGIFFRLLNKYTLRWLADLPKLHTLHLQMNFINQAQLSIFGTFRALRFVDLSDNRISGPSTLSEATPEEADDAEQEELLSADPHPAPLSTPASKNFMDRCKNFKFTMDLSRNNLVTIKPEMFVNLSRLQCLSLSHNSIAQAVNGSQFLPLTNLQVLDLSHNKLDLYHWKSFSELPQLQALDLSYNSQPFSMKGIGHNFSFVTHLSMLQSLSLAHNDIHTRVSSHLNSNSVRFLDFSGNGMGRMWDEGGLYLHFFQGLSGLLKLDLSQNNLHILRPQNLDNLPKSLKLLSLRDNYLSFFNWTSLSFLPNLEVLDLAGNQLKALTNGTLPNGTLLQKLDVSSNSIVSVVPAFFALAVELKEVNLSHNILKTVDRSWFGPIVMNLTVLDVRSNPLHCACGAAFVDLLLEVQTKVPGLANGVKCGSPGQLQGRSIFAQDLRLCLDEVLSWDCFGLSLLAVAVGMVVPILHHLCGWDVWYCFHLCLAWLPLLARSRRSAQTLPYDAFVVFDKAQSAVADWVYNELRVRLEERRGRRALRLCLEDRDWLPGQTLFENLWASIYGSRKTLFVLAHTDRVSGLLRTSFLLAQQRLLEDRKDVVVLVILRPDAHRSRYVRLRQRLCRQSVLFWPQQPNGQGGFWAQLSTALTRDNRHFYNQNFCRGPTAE
Nature of the assay: Induction of TLR9-mediated IL12 production in C57BL/6 mouse spleen cells after 24 hrs by ELISA. The assay is classed as cell-based. In outline: (§1)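 C57BL/6 mouse spleen cells were cultured with agonists at 0.1, 0.3, 1, 3 and 10 μg/mL for 24 h. Secreted IL-12 and IL-6 in the supernatants were measured by ELISA. Values are averages of triplicate wells from one representative of at least two independent experiments.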
Background: In an ELISA, binding on a coated surface is turned into a signal by an enzyme label.

Assay [2] concerns the target T2, Toll-like receptor 9 (Homo sapiens) (UniProt Q9NR96).
T2 sequence (whole entry): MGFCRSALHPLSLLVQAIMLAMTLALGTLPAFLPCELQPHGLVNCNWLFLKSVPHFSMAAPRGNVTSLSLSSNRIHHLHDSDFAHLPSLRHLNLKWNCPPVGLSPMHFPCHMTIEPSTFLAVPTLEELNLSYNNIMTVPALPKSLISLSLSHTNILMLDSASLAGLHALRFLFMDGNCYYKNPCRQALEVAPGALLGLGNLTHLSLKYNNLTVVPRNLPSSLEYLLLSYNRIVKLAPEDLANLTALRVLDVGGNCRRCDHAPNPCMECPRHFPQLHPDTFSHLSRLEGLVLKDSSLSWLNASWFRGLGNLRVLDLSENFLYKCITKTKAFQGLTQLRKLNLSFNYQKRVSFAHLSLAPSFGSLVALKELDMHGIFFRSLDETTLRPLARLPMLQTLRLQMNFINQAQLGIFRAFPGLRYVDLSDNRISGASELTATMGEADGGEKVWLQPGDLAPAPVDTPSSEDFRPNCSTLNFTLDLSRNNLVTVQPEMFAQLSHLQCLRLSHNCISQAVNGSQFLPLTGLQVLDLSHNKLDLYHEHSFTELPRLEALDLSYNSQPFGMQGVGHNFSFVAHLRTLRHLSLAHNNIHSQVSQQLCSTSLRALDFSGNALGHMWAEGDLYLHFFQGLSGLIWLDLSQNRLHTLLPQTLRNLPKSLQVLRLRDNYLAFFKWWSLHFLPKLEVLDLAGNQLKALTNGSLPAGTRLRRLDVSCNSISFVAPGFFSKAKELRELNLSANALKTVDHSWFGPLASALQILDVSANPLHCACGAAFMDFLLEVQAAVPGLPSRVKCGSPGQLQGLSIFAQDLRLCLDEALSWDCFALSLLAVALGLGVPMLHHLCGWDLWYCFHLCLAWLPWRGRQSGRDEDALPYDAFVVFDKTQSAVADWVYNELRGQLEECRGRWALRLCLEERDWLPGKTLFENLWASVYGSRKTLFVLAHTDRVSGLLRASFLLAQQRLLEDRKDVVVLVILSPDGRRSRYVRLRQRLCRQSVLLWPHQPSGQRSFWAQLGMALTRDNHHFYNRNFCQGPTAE
Nature of the assay: Induction of TLR9-mediated immune stimulation in human PBMC assessed as RANTES production at 10 ug/ml after 24 hrs by luminex multiplex assay (RVb = 0.05 +/- 0.04 ng/ml).

The target in assay [3] is T2, Toll-like receptor 9 (Homo sapiens). The assay is described as follows: Induction of TLR9-mediated immune stimulation in human PBMC assessed as MIP1beta production at 2 ug/ml after 24 hrs by luminex multiplex assay (RVb = 0.03 +/- 0.02 ng/ml).
Assay [4] has the same target. Nature of the assay: Induction of TLR9-mediated immune stimulation in human PBMC assessed as RANTES production at 2 ug/ml after 24 hrs by luminex multiplex assay (RVb = 0.05 +/- 0.04 ng/ml).
Assay [5] has as its target T1, Toll-like receptor 9 (Mus musculus). The assay is described as follows: Activation of mouse TLR9 expressed in HEK293 cells assessed as induction of NF-kappaB activity after 18 hrs by SEAP assay. It counts as cell-based. In outline:
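HEK293 cells stably expressing mouse TLR9 were grown in DMEM with 10% heat-inactivated FBS. At 80% confluence they were transiently transfected with a SEAP reporter plasmid (100 ng/well, lipofectamine) for 6 h. Medium was then replaced and agonists were added for 18 h. Supernatant SEAP was read with QuantiBlue substrate at 620-645 nm. Results are expressed as fold NF-κB activity over PBS control.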

Assay [6] shares this target. The assay is described as follows: Induction of TLR9-mediated IL6 production in C57BL/6 mouse spleen cells after 24 hrs by ELISA. The assay is classed as cell-based. In outline: as §1
Assay [7] concerns the target T2, Toll-like receptor 9 (Homo sapiens). The assay is described as follows: Induction of TLR9-mediated immune stimulation in human PBMC assessed as MIP1alpha production at 10 ug/ml after 24 hrs by luminex multiplex assay (RVb = 0.01 ng/ml).
The target is the same in assay [8]. Nature of the assay: Induction of TLR9-mediated immune stimulation in human PBMC assessed as IL12 production at 2 ug/ml after 24 hrs by luminex multiplex assay (RVb = 0.00 ng/ml).
For assay [9] the target is unchanged. Nature of the assay: Induction of TLR9-mediated immune stimulation in human PBMC assessed as IP10 production at 10 ug/ml after 24 hrs by luminex multiplex assay (RVb = 0.00 ng/ml).

As for `Cc1cn([C@H]2C[C@H](OCCOCCOCCOCCOP(=O)(S)O[C@H]3C[C@H](n4cc(C)c(=O)[nH]c4=O)O[C@@H]3COP(=O)(S)O[C@H]3[C@@H](O)[C@H](n4ccc(N)nc4=O)O[C@@H]3COP(=O)(S)O[C@H]3C[C@H](n4cc(C)c(=O)[nH]c4=O)O[C@@H]3COP(=O)(S)O[C@H]3C[C@H](n4cc(C)c(=O)[nH]c4=O)O[C@@H]3COP(=O)(S)O[C@H]3C[C@H](n4ccc5c(=O)[nH]c(N)nc54)O[C@@H]3COP(=O)(S)O[C@H]3[C@@H](O)[C@H](n4ccc(N)nc4=O)O[C@@H]3COP(=O)(S)O[C@H]3C[C@H](n4cc(C)c(=O)[nH]c4=O)O[C@@H]3COP(=O)(S)O[C@H]3[C@@H](O)[C@H](n4cnc5c(=O)[nH]c(N)nc54)O[C@@H]3COP(=O)(S)O[C@H]3C[C@H](n4cc(C)c(=O)[nH]c4=O)O[C@@H]3COP(=O)(S)O[C@H]3[C@@H](O)[C@H](n4ccc(N)nc4=O)O[C@@H]3COP(=O)(S)O[C@H]3C[C@H](n4cc(C)c(=O)[nH]c4=O)O[C@@H]3CO)[C@@H](COP(=O)(S)O[C@H]3[C@@H](O)[C@H](n4ccc(N)nc4=O)O[C@@H]3COP(=O)(S)O[C@H]3C[C@H](n4cc(C)c(=O)[nH]c4=O)O[C@@H]3COP(=O)(S)O[C@H]3C[C@H](n4cc(C)c(=O)[nH]c4=O)O[C@@H]3COP(=O)(S)O[C@H]3C[C@H](n4ccc5c(=O)[nH]c(N)nc54)O[C@@H]3COP(=O)(S)O[C@H]3[C@@H](O)[C@H](n4ccc(N)nc4=O)O[C@@H]3COP(=O)(S)O[C@H]3C[C@H](n4cc(C)c(=O)[nH]c4=O)O[C@@H]3COP(=O)(S)O[C@H]3[C@@H](O)[C@H](n4cnc5c(=O)[nH]c(N)nc54)O[C@@H]3COP(=O)(S)O[C@H]3C[C@H](n4cc(C)c(=O)[nH]c4=O)O[C@@H]3COP(=O)(S)O[C@H]3[C@@H](O)[C@H](n4ccc(N)nc4=O)O[C@@H]3COP(=O)(S)O[C@H]3C[C@H](n4cc(C)c(=O)[nH]c4=O)O[C@@H]3CO)O2)c(=O)[nH]c1=O` (stereo partly drawn), the Activity entry in assay [1] is “Dose-dependent effect”; in assay [2], 1.09 ng/mL; in [3] it was 0.08 ng/mL; in assay [4], 0.7 ng/mL; in [5] it was “Dose-dependent effect”; in [6], “Dose-dependent effect”. The figures for the Activity in [7], in [8] and in assay [9] were 0.27 ng/mL, 0.11 ng/mL and 0.03 ng/mL, respectively.

`Cc1cn([C@H]2C[C@H](OCC(O)COP(=O)(S)O[C@H]3C[C@H](n4cc(C)c(=O)[nH]c4=O)O[C@@H]3COP(=O)(S)O[C@H]3[C@@H](O)[C@H](n4ccc(N)nc4=O)O[C@@H]3COP(=O)(S)O[C@H]3C[C@H](n4cc(C)c(=O)[nH]c4=O)O[C@@H]3COP(=O)(S)O[C@H]3C[C@H](n4cc(C)c(=O)[nH]c4=O)O[C@@H]3COP(=O)(S)O[C@H]3C[C@H](n4ccc5c(=O)[nH]c(N)nc54)O[C@@H]3COP(=O)(S)O[C@H]3[C@@H](O)[C@H](n4ccc(N)nc4=O)O[C@@H]3COP(=O)(S)O[C@H]3C[C@H](n4cc(C)c(=O)[nH]c4=O)O[C@@H]3COP(=O)(S)O[C@H]3[C@@H](O)[C@H](n4cnc5c(=O)[nH]c(N)nc54)O[C@@H]3COP(=O)(S)O[C@H]3C[C@H](n4cc(C)c(=O)[nH]c4=O)O[C@@H]3COP(=O)(S)O[C@H]3[C@@H](O)[C@H](n4ccc(N)nc4=O)O[C@@H]3COP(=O)(S)O[C@H]3C[C@H](n4cc(C)c(=O)[nH]c4=O)O[C@@H]3CO)[C@@H](COP(=O)(S)O[C@H]3[C@@H](O)[C@H](n4ccc(N)nc4=O)O[C@@H]3COP(=O)(S)O[C@H]3C[C@H](n4cc(C)c(=O)[nH]c4=O)O[C@@H]3COP(=O)(S)O[C@H]3C[C@H](n4cc(C)c(=O)[nH]c4=O)O[C@@H]3COP(=O)(S)O[C@H]3C[C@H](n4ccc5c(=O)[nH]c(N)nc54)O[C@@H]3COP(=O)(S)O[C@H]3[C@@H](O)[C@H](n4ccc(N)nc4=O)O[C@@H]3COP(=O)(S)O[C@H]3C[C@H](n4cc(C)c(=O)[nH]c4=O)O[C@@H]3COP(=O)(S)O[C@H]3[C@@H](O)[C@H](n4cnc5c(=O)[nH]c(N)nc54)O[C@@H]3COP(=O)(S)O[C@H]3C[C@H](n4cc(C)c(=O)[nH]c4=O)O[C@@H]3COP(=O)(S)O[C@H]3[C@@H](O)[C@H](n4ccc(N)nc4=O)O[C@@H]3COP(=O)(S)O[C@H]3C[C@H](n4cc(C)c(=O)[nH]c4=O)O[C@@H]3CO)O2)c(=O)[nH]c1=O` (stereo partly drawn): the Activity result was “Dose-dependent effect” in assay [1]; 1.67 ng/mL in assay [2]; 0.11 ng/mL in assay [3]; 0.29 ng/mL in [4]; “Dose-dependent effect” in assay [5]; “Dose-dependent effect” in assay [6]. The Activity was found to be 0.37 ng/mL in assay [7], 0.14 ng/mL in assay [8] and 0.01 ng/mL in assay [9].
